Activity calls are given as the source filed them. The calls are words filed in the database; no cut-off is given here.
Experiments:
[1] = Stability in human OVCAR-3 cells expressing androgen receptor assessed as assessed as compound degradation at 0.01 to 5 uCi/mL up to 24 hrs by silica gel instant thin layer chromatography; format: ADME, cell-based; settings: read-out: Activity
[2] = Stability in human OVCAR-3 cells expressing androgen receptor assessed as half life at 0.01 to 5 uCi/mL by silica gel instant thin layer chromatography; format: ADME, cell-based
[3] = test system: OVCAR-3; test: Antitumor activity against human OVCAR-3 cells xenografted in athymic NCr mouse at 14 uCi, ip administered 12 days after tumor implantation as single dose measured 5 weeks after implantation; format: functional, organism-based; settings: tested as the 125I-labelled form
Method in brief: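 Athymic NCr-nu/nu female mice bearing ip OVCAR-3 implants; compound given ip either as one 14 μCi/mouse dose or as three escalating daily doses of 5, 10 and 15 μCi/mouse (total 30 μCi); tumor response assessed at necropsy.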

[4] = test system: OVCAR-3; test: Antitumor activity against human OVCAR-3 cells xenografted in athymic NCr mouse administered 12 days after tumor implantation at a escalating dose of 5 uCi, ip of day 1, 20 uCi, ip on day 2, 15 uCi, ip on day 3 measured 5 weeks after implantation; format: functional, organism-based; settings: tested as the 125I-labelled form
[5] = biological target: T1, Albumin (Mus musculus, UniProt P07724); test: Binding affinity to mouse serum albumin at 10 to 20 uCi/mL after 60 mins by size-exclusion HPLC analysis; format: ADME; settings: isolated protein, 1 h
T1 sequence (P07724 whole entry): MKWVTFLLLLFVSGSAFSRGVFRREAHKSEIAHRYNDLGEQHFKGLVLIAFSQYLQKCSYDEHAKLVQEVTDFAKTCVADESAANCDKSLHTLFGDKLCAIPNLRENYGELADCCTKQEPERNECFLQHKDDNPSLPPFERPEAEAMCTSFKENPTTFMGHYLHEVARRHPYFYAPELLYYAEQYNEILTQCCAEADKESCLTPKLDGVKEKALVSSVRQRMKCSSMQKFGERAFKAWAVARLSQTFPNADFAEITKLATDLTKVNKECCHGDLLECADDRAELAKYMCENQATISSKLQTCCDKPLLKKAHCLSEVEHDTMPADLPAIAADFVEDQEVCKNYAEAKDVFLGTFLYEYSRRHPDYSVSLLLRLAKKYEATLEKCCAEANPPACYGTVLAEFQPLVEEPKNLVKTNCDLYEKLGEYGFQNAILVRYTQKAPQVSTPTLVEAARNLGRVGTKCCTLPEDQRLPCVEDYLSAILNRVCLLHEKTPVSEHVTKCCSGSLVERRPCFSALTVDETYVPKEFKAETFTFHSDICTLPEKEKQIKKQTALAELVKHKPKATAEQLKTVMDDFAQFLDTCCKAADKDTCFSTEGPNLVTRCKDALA
Method in brief: (§1)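 Radioiodinated compound incubated 60 min with human, rabbit or mouse serum, or with purified human SHBG. Aliquots analysed on a TSK3000 size-exclusion column: 0.1 M potassium phosphate/0.1 M Na2SO4 (1:1, pH 6.8) for 20 min, then 0–40% CH3CN over 20 min, held 30 min, 0.7 mL/min. Protein-bound versus free radioactivity read from the peaks.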

[6] = biological target: Albumin (Oryctolagus cuniculus, UniProt P49065); test: Binding affinity to rabbit serum albumin at 10 to 20 uCi/mL after 60 mins by size-exclusion HPLC analysis; format: ADME; settings: isolated protein, 1 h; method in brief: as §1
Sequence of Albumin (Oryctolagus cuniculus, UniProt P49065) (P49065 whole entry): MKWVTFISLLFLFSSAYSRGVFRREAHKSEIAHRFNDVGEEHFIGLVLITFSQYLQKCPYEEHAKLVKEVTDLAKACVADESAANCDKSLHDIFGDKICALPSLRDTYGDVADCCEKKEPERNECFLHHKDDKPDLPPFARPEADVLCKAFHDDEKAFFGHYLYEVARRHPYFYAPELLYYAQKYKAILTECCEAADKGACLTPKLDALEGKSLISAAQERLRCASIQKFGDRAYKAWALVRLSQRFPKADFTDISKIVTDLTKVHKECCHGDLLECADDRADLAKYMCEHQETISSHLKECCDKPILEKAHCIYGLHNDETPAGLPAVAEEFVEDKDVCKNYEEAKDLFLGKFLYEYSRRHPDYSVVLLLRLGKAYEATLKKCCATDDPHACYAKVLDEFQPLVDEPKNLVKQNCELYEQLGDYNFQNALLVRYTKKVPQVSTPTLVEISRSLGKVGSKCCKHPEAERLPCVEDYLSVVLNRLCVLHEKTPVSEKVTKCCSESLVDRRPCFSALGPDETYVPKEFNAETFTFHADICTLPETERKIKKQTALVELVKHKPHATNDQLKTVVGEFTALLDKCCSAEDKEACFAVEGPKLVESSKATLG

[7] = Stability in rabbit serum assessed as intact compound remaining at 10 to 20 uCi/mL after 60 mins by size-exclusion HPLC analysis; format: ADME, cell-free, Oryctolagus cuniculus; settings: read-out: Stability; method in brief: as §1
[8] = Stability in human serum assessed as intact compound remaining at 10 to 20 uCi/mL after 60 mins by reversed phase HPLC analysis; format: ADME, cell-free; settings: read-out: Stability
Method in brief: (§2)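 After 60 min incubation in human, rabbit or mouse serum, incubation mixtures were extracted. Extracts were run on C18 reverse-phase HPLC with H2O/CH3CN, both with 0.07% TFA: 100% aqueous for 10 min, then 0–95% CH3CN over 30 min, held 20 min. Intact radioactive compound was distinguished from degradation product against nonradioactive reference standards.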

[9] = biological target: T2, Sex hormone-binding globulin (Homo sapiens, UniProt P04278); test: Binding affinity to human sex hormone binding globulin at 10 to 20 uCi up to 6 hrs by size-exclusion HPLC analysis; format: ADME
T2 sequence (P04278 whole entry): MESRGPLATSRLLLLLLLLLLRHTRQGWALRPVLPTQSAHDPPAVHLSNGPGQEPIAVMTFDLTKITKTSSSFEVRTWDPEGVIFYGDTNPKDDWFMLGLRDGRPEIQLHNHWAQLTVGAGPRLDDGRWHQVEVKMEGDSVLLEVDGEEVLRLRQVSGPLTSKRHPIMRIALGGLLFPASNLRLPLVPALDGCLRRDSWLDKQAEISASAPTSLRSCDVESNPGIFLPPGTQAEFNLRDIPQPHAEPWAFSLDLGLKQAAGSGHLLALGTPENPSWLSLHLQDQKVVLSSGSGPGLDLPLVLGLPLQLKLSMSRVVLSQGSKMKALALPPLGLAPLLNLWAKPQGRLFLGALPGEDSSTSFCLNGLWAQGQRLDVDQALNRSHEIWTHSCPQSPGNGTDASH

[10] = Stability in rabbit serum assessed as intact compound remaining at 10 to 20 uCi/mL after 60 mins by reversed phase HPLC analysis; format: ADME, cell-free, Oryctolagus cuniculus; settings: read-out: Stability; method in brief: as §2
[11] = Stability in human serum assessed as intact compound remaining at 10 to 20 uCi/mL after 60 mins by size-exclusion HPLC analysis; format: ADME, cell-free; settings: read-out: Stability; method in brief: as §1
[12] = biological target: Albumin (Homo sapiens, UniProt P02768); test: Binding affinity to human serum albumin at 10 to 20 uCi/mL after 60 mins by size-exclusion HPLC analysis; format: ADME; settings: isolated protein, 1 h; method in brief: as §1
Sequence of Albumin (Homo sapiens, UniProt P02768) (P02768 whole entry): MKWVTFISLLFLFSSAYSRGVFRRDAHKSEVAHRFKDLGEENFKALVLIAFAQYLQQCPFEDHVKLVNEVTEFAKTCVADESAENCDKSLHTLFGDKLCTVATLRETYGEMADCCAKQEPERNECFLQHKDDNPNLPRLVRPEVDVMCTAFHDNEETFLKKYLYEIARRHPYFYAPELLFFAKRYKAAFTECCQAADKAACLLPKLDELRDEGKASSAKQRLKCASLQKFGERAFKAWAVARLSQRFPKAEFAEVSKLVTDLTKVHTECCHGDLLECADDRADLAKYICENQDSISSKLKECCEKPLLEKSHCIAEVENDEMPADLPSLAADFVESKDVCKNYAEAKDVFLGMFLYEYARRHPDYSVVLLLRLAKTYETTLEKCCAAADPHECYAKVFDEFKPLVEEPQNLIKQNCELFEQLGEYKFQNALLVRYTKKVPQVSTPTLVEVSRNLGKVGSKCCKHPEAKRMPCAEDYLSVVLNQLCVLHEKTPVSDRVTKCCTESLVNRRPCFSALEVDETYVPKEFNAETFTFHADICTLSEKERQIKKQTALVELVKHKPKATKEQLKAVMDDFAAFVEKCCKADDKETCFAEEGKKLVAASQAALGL

[13] = biological target: T2, Sex hormone-binding globulin; test: Binding affinity to human sex hormone binding globulin at 10 to 20 uCi up to 6 hrs by reversed phase HPLC analysis; format: ADME
[14] = biological target: T1, Albumin; test: Binding affinity to mouse serum albumin at 10 to 20 uCi/mL after 60 mins by reversed phase HPLC analysis; format: ADME; settings: isolated protein, 1 h
[15] = Stability in mouse serum assessed as intact compound remaining at 10 to 20 uCi/mL after 60 mins by size-exclusion HPLC analysis; format: ADME, cell-free; settings: read-out: Stability; method in brief: as §1
[16] = Stability in mouse serum assessed as intact compound remaining at 10 to 20 uCi/mL after 60 mins by reversed phase HPLC analysis; format: ADME, cell-free; settings: read-out: Stability; method in brief: as §2

SMILES | metabolised at 24 h [1] | half-life [2] | Activity [3] | Activity [4] | Activity [5] | Activity [6] | remaining at 1 h [7] | remaining at 1 h [8] | Activity [9] | remaining at 1 h [10] | remaining at 1 h [11] | Activity [12] | Activity [13] | Activity [14] | remaining at 1 h [15] | remaining at 1 h [16]
C[C@]12CCC(=O)C[C@@H]1CC[C@@H]1[C@@H]2CC[C@]2(C)[C@@H](OC(=O)CCC(=O)O[C@H]3C[C@H](n4cc([123I])c(=O)[nH]c4=O)O[C@@H]3CO)CC[C@@H]12 | > 70% | 13.2 h |  |  |  |  |  |  |  |  |  |  |  |  |  | 
C[C@]12CCC(=O)C[C@@H]1CC[C@@H]1[C@@H]2CC[C@]2(C)[C@@H](OC(=O)CCC(=O)O[C@H]3C[C@H](n4cc(I)c(=O)[nH]c4=O)O[C@@H]3CO)CC[C@@H]12 |  |  | inactive | inactive |  |  |  |  |  |  |  |  |  |  |  | 
O=c1[nH]c(=O)n([C@H]2C[C@H](O)[C@@H](COP(=O)(O)O)O2)cc1[125I] |  |  |  |  | Not Active | Not Active | 30% | 30% | Not Active | 30% | 30% | Not Active | Not Active | Not Active |  | 
CCOC(=O)CCC(=O)O[C@H]1C[C@H](n2cc([125I])c(=O)[nH]c2=O)O[C@@H]1CO |  |  |  |  | Not Active | Not Active | < 2% | > 90% | Not Active | < 2% | > 90% | Not Active | Not Active | Not Active | < 2% | < 2%

Reference: ChEMBL document CHEMBL1155242, “Radiolabeled 5-iodo-3'-O-(17beta-succinyl-5alpha-androstan-3-one)-2'-deoxyuridine and its 5'-monophosphate for imaging and therapy of androgen receptor-positive cancers: synthesis and biological evaluation” (J Med Chem, 2009)
